An excerpt weighted towards active compounds, which were near 3.2% of everything screened.
Bim-Mcl-1 = inhibitors of Bim-Mcl-1 interaction, human | 0.1% of 190,000 active | Q07820 | Bead-based flow cytometry, Bim peptide-Mcl-1 binding | inhibition, % at 10 µM; in the data active = inhibition above about 40%;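 note: 0% = no compound tracer wells and 100% = peptide blocker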
14-3-3 Bad PPI = disrupts binding of bovine 14-3-3 zeta to phospho-Bad peptide. P63103. TR-FRET 14-3-3zeta/Dy647-pBad peptide displacement, 1 h. inhibition, % at 21.7 µM. 0.71% of 220,000 active. AID 781;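 active = inhibition above about 70%, limit read from the data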;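 note: 0% = full 14-3-3 plus peptide FRET controls and 100% = background without 14-3-3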
Mcl1-Bid inh = disrupts binding of human Mcl-1 to Bid peptide | Q07820 | inhibition, % at 21.7 µM | TR-FRET Mcl-1/Bid-Dy647 peptide binding, 1536-well | AID 1021 | 0.97% of 220,000 active;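 active = compounds that cut the binding signal by more than half at the single screening dose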;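 note: His-tagged Mcl-1 with europium anti-His antibody binding Bid BH3 peptide; 0% = Mcl-1 plus peptide wells and 100% = peptide-only wells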
Hck Nef HTS = blocks Nef-activated human Hck kinase; 0.68% of 220,000 active; inhibition, % at 20 µM; Recombinant Hck-YEEI plus Nef, Z-Lyte FRET kinase assay;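 active = Hck-Nef kinase inhibition above about 50%, limit read from the data; inactive = inhibition below that limit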;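 note: 0% = DMSO with Hck plus Nef and 100% = Hck alone without Nef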
Target sequence (P08631 whole entry, looked up): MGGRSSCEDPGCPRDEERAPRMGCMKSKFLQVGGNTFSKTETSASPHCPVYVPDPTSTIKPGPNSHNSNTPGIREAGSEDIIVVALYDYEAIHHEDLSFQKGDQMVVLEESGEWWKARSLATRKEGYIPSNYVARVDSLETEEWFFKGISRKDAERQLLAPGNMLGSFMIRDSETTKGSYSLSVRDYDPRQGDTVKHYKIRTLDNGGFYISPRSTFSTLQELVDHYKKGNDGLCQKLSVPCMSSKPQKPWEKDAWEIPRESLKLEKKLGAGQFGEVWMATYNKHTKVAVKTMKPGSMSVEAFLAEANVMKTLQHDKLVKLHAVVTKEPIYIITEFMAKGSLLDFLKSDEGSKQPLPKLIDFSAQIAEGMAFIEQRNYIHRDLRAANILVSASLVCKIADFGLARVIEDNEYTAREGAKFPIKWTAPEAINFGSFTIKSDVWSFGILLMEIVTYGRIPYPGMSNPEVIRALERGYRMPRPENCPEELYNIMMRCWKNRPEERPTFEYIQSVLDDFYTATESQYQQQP
Mcl1 Noxa PPI = disrupts binding of human Mcl-1 to Noxa peptide; Q07820; TR-FRET Mcl-1/Noxa peptide binding, 2 h; inhibition, % at 21.7 µM; 1.5% of 220,000 active;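 active = compounds that cut the protein-peptide binding signal by more than 50% relative to plate controls in a single-dose test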;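 note: His-tagged Mcl-1 with rhodamine Noxa BH3 peptide and terbium anti-His antibody; 0% = Mcl-1 plus Noxa peptide wells and 100% = peptide-only wells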
Biofilm kill mix = mixture kills Candida albicans biofilm cells; C. albicans biofilm persisters + clotrimazole, fluorescence viability; primary screen in compound mixtures of four per well; inhibition, % at 7.6 µM; AID 1242; 0.02% of 120,000 active;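 active = inhibition above 30.3% in the primary screen of four-compound pools, then above 30% when the compound was retested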;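 note: compounds exposed to preformed 24 h biofilms for 48 h; 0% = untreated biofilm control and 100% = clotrimazole plus chlorhexidine kill blank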
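Test system: C. albicans CAF4-2 wild-type biofilms; buffer or medium: RPMI/MOPS medium, pH 7.0; schedule: 24 h biofilm formation, then 48 h compound exposure, 37 °C; detection: Alamar Blue fluorescence; measure: percent inhibition of biofilm viability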
The depositor's hits bear a star; · = no result given; [ ] = another dose, or the depositor's remark.

SMILES | Bim-Mcl-1 | 14-3-3 Bad PPI | Mcl1-Bid inh | Hck Nef HTS | Mcl1 Noxa PPI | Biofilm kill mix
CCN(CC)CCCN1C(=O)C(O)=C(C(=O)c2cccs2)C1c1ccccn1 (stereo not drawn) | · | · | · | 3 | · | ·
Fc1ccc(COc2ccc(Br)cc2CNCc2ccncc2)cc1 | -3 | 84* | 37 | 3 | 13 | ·
CCC(=O)N1C(Cc2ccccc2)COC1(C)C (stereo not drawn) | -1 | 2 | -8 | 6 | 14 | 1
C/C(=N\NS(=O)(=O)c1ccc([N+](=O)[O-])cc1)c1ccc(NC(=O)c2ccco2)cc1 | 1 | 9 | -21 | 20 | -15 | 16
COc1cc2oc3ccccc3c2cc1N(CC(=O)N1CCCCC1)S(=O)(=O)c1ccc(C)cc1 | -1 | 0 | 6 | 3 | 2 | ·
Cc1ccoc1C(=O)N1CCCC(CCC(=O)N2CCN(c3ccccn3)CC2)C1 (stereo not drawn) | 2 | -6 | -28 | 3 | 14 | 10
COc1ccccc1CNC(=O)CSc1ccsc1[N+](=O)[O-] | -6 | 11 | -8 | 22 | 27 | -1
O=C(CNC(=O)C(c1ccccc1)c1ccccc1)N/N=C/c1cccnc1 | · | 3 | -3 | 4 | 95* | 4
CCOc1cc(/C=N/NC(=O)c2cc(C)n(-c3ccc(F)cc3)c2C)ccc1O | · | 4 | -34 | 0 | 12 | 20
Cc1c(Cc2ccccc2)c(=O)oc2cc(OC(=O)c3ccccc3)ccc12 | -5 | -2 | -8 | 33 | -3 | ·
Cc1cccnc1Nc1nc(-c2ccc(O)cc2)cs1 | -3 | -17 | 1 | -1 | 42 | ·
Cc1ccc(C2=N/C(=C\c3cccnc3)C(=O)O2)cc1 | -5 | 11 | -6 | 0 | 6 | 7
O=C(Nc1cccc(S(=O)(=O)N2CCOCC2)c1)c1c2c(nc3ccccc13)CCC2 | 0 | -23 | -51 | 18 | 74* | 9
COc1ccc(-c2ccnc3nc(-n4cccc4)nn23)cc1 | -3 | 45 | 14 | 9 | 51* | ·
Cc1c(C=N)c(O)n(C)c(=O)c1C#N | · | -3 | -8 | 40 | 5 | 10
Cc1ccc(NC(=O)CCNC(=O)c2ccco2)cc1 | -4 | -2 | -1 | 3 | 5 | 23
COc1ccc(OC)c(-c2c(C#N)c(N)nc3c2c(=O)nc2sccn23)c1 | -7 | -14 | -7 | 24 | 1 | 10
O=C(Nc1nc(-c2cccc3ccccc23)cs1)c1ccc2c(c1)S(=O)(=O)c1ccccc1C2=O | 0 | 15 | 28 | 35 | 62* | 17
O=C(c1cccs1)N1CCN(CCCc2ccccc2)CC1 | -8 | 72* | 29 | 11 | 13 | ·
Cn1nc(SCC(=O)O)sc1=S | -1 | 31 | 64* | 1 | -13 | ·
Cc1ccccc1NC(=O)CSc1nnc(-c2ccco2)c(-c2ccco2)n1 | 0 | 17 | 47 | 0 | 87* | ·
O=C(c1ccccc1)c1ccc2nc(N3CCN(C(=O)c4ccco4)CC3)c3nncn3c2c1 | 0 | 1 | 6 | 11 | 56* | ·
Cc1cc2cc3c(cc2nc1SCC(=O)OC(C)C)OCCO3 | -1 | 91*[fluorescence artefact?] | 4 | 8 | -2 | ·
CCOC(=O)c1c(-c2ccc(C)o2)csc1NC(=O)CN1CCN(CC)CC1 | 1 | 71* | -21 | 1 | 19 | ·
CCCC1=C(C(=O)OCC)C(c2cccs2)n2ncnc2N1 (stereo not drawn) | · | 9 | -31 | 15 | 11 | 13
SMILES | Bim-Mcl-1 | 14-3-3 Bad PPI | Mcl1-Bid inh | Hck Nef HTS | Mcl1 Noxa PPI | Biofilm kill mix
Cc1ccccc1NS(=O)(=O)c1ccc2[nH]cc(C(=O)N(C)Cc3ccco3)c(=O)c2c1 | -3 | 40 | 51* | 0 | 11 | ·
COCCn1cc(C(=O)N2CCC(C)CC2)c2c3ccccc3n(C)c2c1=O | 2 | 18 | 95* | 2 | 15 | ·
O=C(Nc1ccc2oc(=O)ccc2c1)c1ccc(-c2ccc(Cl)cc2)o1 | -7 | 46 | 56* | 29 | -15 | -6
CC(COc1ccccc1)N(CCCl)Cc1ccccc1 (stereo not drawn) | -1 | 19 | 55* | 2 | 34 | 15
CC[n+]1cc(-c2ccccc2)nc(N2CCOCC2)n1 | 0 | 82*[fluorescence artefact?] | -34 | 0 | 20 | ·
Nc1c(C(=O)NCC2CCCO2)c2nc3ccccc3nc2n1-c1ccccc1 (stereo not drawn) | -1 | 20 | 3 | 55* | 14 | ·
Cc1cc(C)n(CCCNC(=O)c2ccc(S(=O)(=O)NCc3ccco3)cc2)n1 | -2 | -12 | 9 | 1 | 0 | ·

Bioassay records: PubChem, several laboratories
